Measurements reported in publication PMC4980077 (The FEBS journal, 2016).
Entries after “also recorded” stand apart in the source; their conditions may differ. Values belong to the compound of their own block, whether it stands above or below them.

Key:
[1] = tested on: PKA:AKAP interaction; conditions: through an allosteric effect away from the D/D domain; ref [32]; cited from earlier work
[2] = tested on: PKG Iα; assay: 32P phosphorylation assay with PKG Iα; assay type: biochemical; conditions: PKG Iα 20 nM, pH 7.5; n = 3
Procedure, shortened: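 Substrate was His-tagged human smAKAP (wild type, or S66D with PKA-Cα) at 10 μM. It was incubated with 20 nM recombinant kinase in 50 mM MOPS pH 7.5 containing 10 mM MgCl2, 200 μM ATP and [32P]ATP. Aliquots were quenched in 30% acetic acid at 0, 5, 10 and 15 min. Results are means ± SD of 3 independent experiments.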

[3] = Circular dichroism of AKB peptides; assay type: physicochemical; conditions: 0.1 M Tris pH 8.5, Jasco J-810
[4] = tested on: PKA-RIβ; assay: Confocal colocalization with PKA-RIβ-mKO2 in HeLa cells; assay type: cell-based; conditions: transfected, confocal, unstimulated
Procedure, shortened: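 HeLa cells co-expressed GFP-tagged smAKAP (wild type, S66E or S66D) with mKO2-tagged PKA-RIα or RIβ. Cells were washed in ice-cold PBS, fixed in ice-cold 4% formaldehyde in PBS, washed twice and imaged by confocal microscopy through a 63× oil objective. Stimulated cells received calyculin A plus 8-CPT-cAMP and were imaged live.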

[5] = tested on: PKA-RIα; assay: Confocal colocalization with PKA-RIα in HeLa cells; assay type: cell-based; conditions: transfected, confocal, PKA-RIα-mCherry

Compound: Nc1cc(Cc2ccc(O)c(N)c2)ccc1O [FMP-API-1]
inhibition of PKA binding to AKAPs [1]: inhibit the binding of PKA to AKAPs

Compound: His6-smAKAP: recombinant human His-tagged smAKAP (wt), called smAKAP-wt in the phosphorylation assay
phosphorylation by PKG Iα compared with PKA [2]: only PKA phosphorylated

Compound: smAKAP-wt-GFP: wild-type smAKAP GFP fusion expressed in transfected cells
colocalization with PKA-RIβ-mKO2 [4]: strong colocalization along the plasma membrane; also recorded: colocalization at the plasma membrane
colocalization with PKA-RIα [5]: strong colocalization along the plasma membrane

Next, values leading:

secondary structure by CD [3]: no secondary structure
Compound: IVILEYAHRLDQDILCDALQQWAC [AKB-S66D]

secondary structure by CD [3]: no secondary structure
Compound: IVILEYAHRLEQDILCDALQQWAC [AKB-S66E]

α-helix propensity by CD [3]: ~ 45%
Compound: IVILEYAHRLSQDILCDALQQWAC [AKB-wt]

secondary structure by CD [3]: no secondary structure
Compound: IVILEYAHRLpSQDILCDALQQWAC [AKB-pSer66]
